What was measured:
K562 [1] = experiment: Induction of cell sensitization to imatinib in imatinib-resistant human K562 cells assessed as cell death at 10 uM incubated for 72 hrs in presence of 1 uM imatinib by PI staining based flow cytometry (reference value: 19%); format: functional
K562 [2] = experiment: Induction of cell sensitization to imatinib in imatinib-resistant human K562 cells assessed as cell death at 5 uM incubated for 72 hrs in presence of 1 uM imatinib by PI staining based flow cytometry (reference value: 19%); format: functional
[3] = Cytotoxicity against human HS5 cells assessed as cell death at 5 uM incubated for 72 hrs by PI staining based flow cytometry; conditions: hs5, 72 h
Method in brief: (§1)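 HS-5 stromal cells in DMEM with 10% FCS, 5% CO2, 37 °C. Seeded 0.5×10^5/well, given compound (5 µM) alone or with imatinib, and incubated 72 h. Cells stained with PI/Triton X-100 for 2 h at 4 °C. Dead cells counted by flow cytometry as sub-G1 nuclei. DMSO vehicle control included.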

COS-7 [4] = experiment: Cytotoxicity against African green monkey COS7 cells assessed as cell viability at 10 uM incubated for 72 hrs by MTT assay; format: cell-based; conditions: chlorocebus aethiops, cos-7, 72 h
Method in brief: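 COS-7 cells in DMEM with 10% FCS and L-glutamine, no antibiotics or phenol red. Seeded 2×10^3/well in triplicate, grown 24 h, then compound added at 10 µM final and incubated 72 h. Modified MTT (tetrazolium) metabolic-activity readout by absorbance. DMSO control set to 100%; DMSO ≤0.1%. Mean + SD of ≥3 experiments, triplicate determinations.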

[5] = Modulation of STAT5 expression in imatinib-resistant human K562 cells assessed as STAT5 level at 5 uM measured after 6 hrs by Jess Simple Western immunoassay (reference value: 100%); format: functional
Method in brief: (§2)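 K562-resistant (doxorubicin-resistant KD225) cells treated 6 h with compound at 5 µM, alone or with 1 µM imatinib, against a DMSO control. Total protein extracts analysed by capillary Jess Simple Western. STAT5 antibody 10 µg/ml with 0.2 mg/ml lysate; pSTAT5 (Y694/699) antibody 20 µg/ml with 2 mg/ml lysate. GAPDH (0.4 µg/ml) as loading reference; HRP anti-rabbit secondary.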

[6] = target: T1, Peroxisome proliferator-activated receptor gamma (Homo sapiens, UniProt P37231); experiment: Agonist activity at Gal4-fused human PPARgamma transfected in African green monkey COS7 cells co-transfected with pGal5-TK-pGL3 and pRenilla-CMV assessed as receptor transactivation at 10 uM incubated for 39 hrs by dual luciferase reporter gene assay relative to piaglitazone; format: cell-based; conditions: COS-7, human, read-out: max activation
T1 sequence (P37231 whole entry): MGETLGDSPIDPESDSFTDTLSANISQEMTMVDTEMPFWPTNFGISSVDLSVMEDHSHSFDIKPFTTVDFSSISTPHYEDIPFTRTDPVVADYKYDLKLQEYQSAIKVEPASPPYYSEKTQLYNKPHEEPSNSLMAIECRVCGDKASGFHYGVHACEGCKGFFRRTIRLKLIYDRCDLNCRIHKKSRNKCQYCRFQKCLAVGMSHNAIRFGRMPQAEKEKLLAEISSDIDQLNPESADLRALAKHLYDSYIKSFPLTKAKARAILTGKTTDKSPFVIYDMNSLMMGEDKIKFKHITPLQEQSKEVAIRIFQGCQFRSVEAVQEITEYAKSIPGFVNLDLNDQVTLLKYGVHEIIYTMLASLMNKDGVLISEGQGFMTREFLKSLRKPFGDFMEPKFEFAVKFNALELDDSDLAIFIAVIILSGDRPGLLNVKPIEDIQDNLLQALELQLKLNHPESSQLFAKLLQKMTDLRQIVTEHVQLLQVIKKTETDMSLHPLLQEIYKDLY
Method in brief: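 COS-7 cells (10^4/well, triplicates) grown 24 h, then transiently transfected with pGal5-TK-pGL3 (90 ng), pGal4-hPPARγDEF (9 ng) and pRenilla-CMV (3 ng). Compound added 7 h later, incubation 39 h. Cells lysed by freezing at -80 °C overnight plus lysis buffer. Firefly luciferase normalised to Renilla. Activity at 10 µM expressed relative to pioglitazone at 10 µM (100%). Mean ± SD of ≥3 experiments.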

K562 [7] = experiment: Cytotoxicity against imatinib-resistant human K562 cells assessed as cell death at 5 uM incubated for 72 hrs by propidium iodide staining based flow cytometry; conditions: k562, 72 h
Method in brief: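 K562-resistant cells, a doxorubicin-resistant K562 subclone (KD225), grown in RPMI 1640 with 10% FCS. Seeded 2×10^5/well and exposed 72 h to compound alone or with 1 µM imatinib. PI/Triton X-100 staining 2 h at 4 °C; flow cytometry scoring sub-G1 nuclei as dead cells. DMSO vehicle (≤0.1%) controls. Mean ± SEM of ≥3 experiments.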

[8] = Cytotoxicity against human HS5 cells assessed as cell death at 5 uM incubated for 72 hrs in presence of imatinib by PI staining based flow cytometry; conditions: hs5, 72 h; method in brief: as §1
[9] = Modulation of STAT5 expression in imatinib-resistant human K562 cells assessed as STAT5 level at 5 uM measured after 6 hrs in presence of imatinib by Jess Simple Western immunoassay (reference value: 100%); format: functional
[10] = target: T2, Signal transducer and activator of transcription 5A (Homo sapiens) (UniProt P42229); experiment: Inhibition of STAT5 phosphorylation at Y694/699 residue in imatinib-resistant human K562 cells assessed as phosphorylated STAT5 level at 5 uM incubated for 6 hrs by Jess Simple Western immunoassay (reference value: 100%); format: cell-based; set-up: scale not given: the % may be the effect or the level left; method in brief: as §2
T2 sequence (whole entry): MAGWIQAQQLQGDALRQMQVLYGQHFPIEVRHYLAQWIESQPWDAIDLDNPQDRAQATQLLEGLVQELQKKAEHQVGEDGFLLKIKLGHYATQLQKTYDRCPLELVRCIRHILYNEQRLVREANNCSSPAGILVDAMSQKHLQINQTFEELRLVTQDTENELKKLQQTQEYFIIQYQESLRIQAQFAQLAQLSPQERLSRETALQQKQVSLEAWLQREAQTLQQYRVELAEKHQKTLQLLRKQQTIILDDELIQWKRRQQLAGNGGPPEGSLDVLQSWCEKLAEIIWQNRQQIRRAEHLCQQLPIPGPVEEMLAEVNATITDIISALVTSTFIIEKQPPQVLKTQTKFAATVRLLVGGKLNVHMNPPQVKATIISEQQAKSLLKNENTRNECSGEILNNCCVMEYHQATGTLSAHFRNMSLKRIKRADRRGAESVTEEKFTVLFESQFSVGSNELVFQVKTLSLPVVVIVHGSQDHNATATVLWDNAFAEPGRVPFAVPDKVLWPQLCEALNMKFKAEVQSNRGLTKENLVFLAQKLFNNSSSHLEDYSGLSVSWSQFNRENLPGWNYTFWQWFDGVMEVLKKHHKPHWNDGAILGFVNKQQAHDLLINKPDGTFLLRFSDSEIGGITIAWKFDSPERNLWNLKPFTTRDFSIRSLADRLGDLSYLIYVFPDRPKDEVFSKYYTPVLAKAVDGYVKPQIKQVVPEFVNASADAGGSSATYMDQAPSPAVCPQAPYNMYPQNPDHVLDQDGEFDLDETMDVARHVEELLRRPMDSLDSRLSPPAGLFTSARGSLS

[11] = target: T2, Signal transducer and activator of transcription 5A (Homo sapiens); experiment: Inhibition of STAT5 phosphorylation at Y694/699 residue in imatinib-resistant human K562 cells assessed as phosphorylated STAT5 level at 5 uM incubated for 6 hrs in presence of imatinib by Jess Simple Western immunoassay (reference value: 100%); format: cell-based; set-up: scale not given: the % may be the effect or the level left
COS-7 [12] = experiment: Cytotoxicity against African green monkey COS7 cells assessed as cell viability at 10 uM incubated for 72 hrs by MTT assay; conditions: chlorocebus aethiops, cos-7, 72 h

SMILES | Activity (K562 [1]) [%] | Activity (K562 [2]) [%] | Activity [3] | Activity (COS-7 [4]) | Activity [5] [%] | Emax at 10 µM [6] [%] | Activity (K562 [7]) | Activity [8] | Activity [9] [%] | Activity [10] [%] | Activity [11] [%] | Activity (COS-7 [12])
CCCc1nc2c(Cl)cccc2n1Cc1ccc(-c2ccccc2C(=O)OC)cc1 | >85 | 57 | Non-Toxic | Non-Toxic | 103 | 22.2 | <= 20% | Non-Toxic | 101 | 87 | 3 | Non-Toxic
CCCc1nc2c(OC)cccc2n1Cc1ccc(-c2ccccc2C#N)cc1 | >85 | 50 | Non-Toxic | Non-Toxic |  | 45.9 | <= 20% | Non-Toxic |  |  |  | Non-Toxic
CCCc1nc2c(Br)cccc2n1Cc1ccc(-c2ccccc2C(=O)OC)cc1 | 66 | 26 | Non-Toxic | Non-Toxic | 103 | 11.6 | <= 20% | Non-Toxic | 116 | 89 | 27 | Non-Toxic
CCCc1nc2c(Br)cccc2n1Cc1ccc(-c2ccccc2C#N)cc1 | >85 | >76 | Non-Toxic | Non-Toxic | 107 | 41.1 | <= 20% | Non-Toxic | 103 | 90 | 4 | Non-Toxic
CCCc1nc2c(F)cccc2n1Cc1ccc(-c2ccccc2C(=O)OC)cc1 | >85 | 26 | Non-Toxic | Non-Toxic | 98 | 14.7 | <= 20% | Non-Toxic | 103 | 102 | 42 | Non-Toxic
CCCc1nc2c(OC)cccc2n1Cc1ccc(-c2ccccc2C(=O)OC)cc1 | >85 | 57 | Non-Toxic | Non-Toxic |  | 20.7 | <= 20% | Non-Toxic |  |  |  | Non-Toxic
CCCc1nc2c(C)cccc2n1Cc1ccc(-c2ccccc2C(=O)OC)cc1 | >85 | 40 | Non-Toxic | Non-Toxic |  | 13.8 | <= 20% | Non-Toxic |  |  |  | Non-Toxic
CCCc1nc2ccccc2n1Cc1ccc(-c2ccccc2C#N)cc1 | >85 | 50 | Non-Toxic | Non-Toxic | 98 | 64.5 | <= 20% | Non-Toxic | 96 | 78 | 3 | Non-Toxic
CCCc1nc2cc(Br)ccc2n1Cc1ccc(-c2ccccc2C(=O)OC)cc1 | 31 |  |  |  |  |  |  |  |  |  |  | 
CCCc1nc2c(N)cccc2n1Cc1ccc(-c2ccccc2C#N)cc1 |  | 28 | Non-Toxic | Non-Toxic |  | 43 | <= 20% | Non-Toxic |  |  |  | Non-Toxic
CCCc1nc2c([N+](=O)[O-])cccc2n1Cc1ccc(-c2ccccc2C#N)cc1 | >85 | 50 | Non-Toxic | Non-Toxic |  | 37.9 | <= 20% | Non-Toxic |  |  |  | Non-Toxic
CCCc1nc2ccc(Br)cc2n1Cc1ccc(-c2ccccc2C(=O)OC)cc1 | 63 |  |  |  |  |  |  |  |  |  |  | 
CCCc1nc2c(C)cccc2n1Cc1ccc(-c2ccccc2C#N)cc1 | >85 | 50 | Non-Toxic | Non-Toxic |  | 32.2 | <= 20% | Non-Toxic |  |  |  | Non-Toxic
CCCc1nc2ccccc2n1Cc1ccc(-c2ccccc2C(=O)OC)cc1 | >85 | 57 | Non-Toxic | Non-Toxic | 112 | 21.6 | <= 20% | Non-Toxic | 112 | 104 | 2 | Non-Toxic
CCCc1nc2c([N+](=O)[O-])cccc2n1Cc1ccc(-c2ccccc2C(=O)OC)cc1 | >85 | 57 | Non-Toxic | Non-Toxic |  | 15 | <= 20% | Non-Toxic |  |  |  | Non-Toxic
CCCc1nc2c(N)cccc2n1Cc1ccc(-c2ccccc2C(=O)OC)cc1 |  | 26 | Non-Toxic | Non-Toxic |  | 0.11 | <= 20% | Non-Toxic |  |  |  | Non-Toxic
